Laboratory results published in ChEMBL document CHEMBL4184223 (Bioorg Med Chem Lett, 2018).
Activity calls are given as the source filed them. No cut-off for these calls is given here.

Experiments:
Cortical neurone [1] = test: Neuroprotective activity against amyloid beta (1 to 42) peptide-induced cytotoxicty in CD1 mouse primary cortical neurons assessed as increase in cell viability at 0.1 to 10 uM pre-incubated for 1 hr before amyloid beta (1 to 42) addition and measured after 24 hrs by CCK8 assay; assay type: functional, cell-based
Cortical neurone [2] = test: Toxicity in CD1 mouse primary cortical neurons assessed as effect on cell viability at 0.01 to 1 uM incubated for 24 hrs by CCK8 assay; assay type: cell-based
Summary of the method: (§1)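 Primary cortical neuron cultures were given compound alone across a concentration range, without Aβ. Cell viability was measured by CCK8 and expressed as percent reduction in viable cells. Data are mean ± SD of three independent experiments.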

BV-2 (Mus musculus) [3] = test: Antiinflammatory activity in mouse BV-2 cells assessed as inhibition of LPS-induced TNF-alpha production at 20 nM pre-incubated for 1 hr before LPS stimulation for 23 hrs by ELISA method
[4] = Toxicity in African green monkey CV1 cells assessed as effect on cell viability incubated for 24 hrs by CCK8 assay
BV-2 (Mus musculus) [5] = test: Antiinflammatory activity in mouse BV-2 cells assessed as inhibition of LPS-induced TNF-alpha production pre-incubated for 1 hr before LPS stimulation for 23 hrs by ELISA method
Cortical neurone [6] = test: Neuroprotective activity against amyloid beta (1 to 42) peptide-induced cytotoxicty in CD1 mouse primary cortical neurons assessed as increase in cell viability at 0.01 to 1 nM pre-incubated for 1 hr before amyloid beta (1 to 42) addition and measured after 24 hrs by CCK8 assay; assay type: functional
Cortical neurone [7] = test: Neuroprotective activity against amyloid beta (1 to 42) peptide-induced cytotoxicty in CD1 mouse primary cortical neurons assessed as increase in cell viability at 1 to 10 nM pre-incubated for 1 hr before amyloid beta (1 to 42) addition and measured after 24 hrs by CCK8 assay; assay type: functional, cell-based
BV-2 (Mus musculus) [8] = test: Antiinflammatory activity in mouse BV-2 cells assessed as inhibition of LPS-induced TNF-alpha production at 10 to 1000 nM pre-incubated for 1 hr before LPS stimulation for 23 hrs by ELISA method
Cortical neurone [9] = test: Neuroprotective activity against amyloid beta (1 to 42) peptide-induced cytotoxicty in CD1 mouse primary cortical neurons assessed as increase in cell viability at 0.01 nM pre-incubated for 1 hr before amyloid beta (1 to 42) addition and measured after 24 hrs by CCK8 assay; assay type: functional
[10] = Stability in neurobasal cell culture medium supplemented with B-27 and N2 assessed as compound hydrolysis by LC-HR MS method; assay type: physicochemical; conditions: read-out: Drug degradation
Summary of the method: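 Compound was incubated in neurobasal culture medium containing B-27 and N2 at 37 °C for 24 h, with no enzyme present. The remaining compound concentration was then quantified by LC-HRMS.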

[11] = Toxicity in CD1 mouse primary cortical neurons assessed as effect on cell viability at 100 nM incubated for 24 hrs by CCK8 assay; assay type: cell-based, Cortical neurone; conditions: read-out: Activity
Summary of the method: (§2)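 Primary cortical neuron cultures were exposed to compound alone at the stated concentration. Viability was measured by CCK8 and expressed as the percentage reduction in viable cells.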

[12] = Toxicity in CD1 mouse primary cortical neurons assessed as effect on cell viability at 50 nM incubated for 24 hrs by CCK8 assay; assay type: cell-based, Cortical neurone; conditions: read-out: Activity; summary of the method: as §2
[13] = Toxicity in CD1 mouse primary cortical neurons assessed as effect on cell viability at 25 nM incubated for 24 hrs by CCK8 assay; assay type: cell-based, Cortical neurone; conditions: read-out: Activity; summary of the method: as §2
Cortical neurone [14] = test: Toxicity in CD1 mouse primary cortical neurons assessed as effect on cell viability at =< 10 nM incubated for 24 hrs by CCK8 assay; assay type: cell-based; summary of the method: as §1
BV-2 (Mus musculus) [15] = test: Antiinflammatory activity in mouse BV-2 cells assessed as inhibition of LPS-induced TNF-alpha production at 10 nM pre-incubated for 1 hr before LPS stimulation for 23 hrs by ELISA method
Cortical neurone [16] = test: Toxicity in CD1 mouse primary cortical neurons assessed as effect on cell viability at 1000 nM incubated for 24 hrs by CCK8 assay; assay type: cell-based; conditions: 1 µM; summary of the method: as §1
Cortical neurone [17] = test: Neuroprotective activity against amyloid beta (1 to 42) peptide-induced cytotoxicty in CD1 mouse primary cortical neurons assessed as increase in cell viability at 100 to 1000 nM pre-incubated for 1 hr before amyloid beta (1 to 42) addition and measured after 24 hrs by CCK8 assay; assay type: functional, cell-based

Row | Structure (SMILES) | Activity (Cortical neurone [1]) | Activity (Cortical neurone [2]) | Activity [4] | Activity (BV-2 (Mus musculus) [5]) | Activity (Cortical neurone [6]) | also measured
1 | CC(C)[C@]1(O)[C@H](O)[C@@H]2O[C@]23[C@]2(O[C@H]2C[C@H]2C4=C(CC[C@@]23C)C(=O)OC4)[C@@H]1O | Active | Non-Toxic | – | – | – | –
2 | CC(C)[C@]12O[C@H]1[C@@H]1O[C@]13[C@]1(O[C@H]1C[C@H]1C4=C(CC[C@@]13C)C(=O)OC4)[C@H]2F | – | – | Non-Toxic | Dose-dependent effect | inactive | inhibition at 0.02 µM (BV-2 (Mus musculus) [3]): 100%
3 | CC(C)[C@]12O[C@H]1[C@@H]1O[C@@]13[C@@]1(C)CCC4=C(COC4=O)[C@@H]1C[C@@H]1O[C@@]13C2=O [TRIPTONIDE] | inactive | – | Non-Toxic | – | – | inhibition at 0.02 µM (BV-2 (Mus musculus) [3]): 100%
4 | CC(C)C1=C[C@@H]2O[C@@]23[C@@]2(C)CCC4=C(COC4=O)[C@@H]2C[C@@H]2O[C@@]23C1=O | – | Non-Toxic | Non-Toxic | Dose-dependent effect | – | Activity (Cortical neurone [7]): Active; Activity (BV-2 (Mus musculus) [8]): inactive
5 | CC(C)[C@]1(O)[C@H](F)[C@@H]2O[C@]23[C@]2(O[C@H]2C[C@H]2C4=C(CC[C@@]23C)C(=O)OC4)[C@@H]1O | Active | Non-Toxic | – | – | – | –
6 | CC(C)[C@]12O[C@H]1[C@@H]1O[C@]13[C@]1(O[C@H]1C[C@H]1C4=C(CC[C@@]13C)C(=O)OC4)[C@@H]2O [TRIPTOLIDE] | – | – | – | Dose-dependent effect | 100% | Activity (Cortical neurone [9]): 100%; degraded [10]: 13%; viability at 24 h, 0.1 µM [11]: 76.5%; viability at 24 h, 0.05 µM [12]: 62.8%; viability at 24 h, 0.025 µM [13]: 27.2%
7 | CC(C)[C@]12O[C@H]1[C@@H]1O[C@@]13[C@@]1(C)CCC4=C(COC4=O)[C@@H]1CC[C@@]3(O)[C@@H]2O | – | Non-Toxic | Non-Toxic | – | – | Activity (Cortical neurone [7]): Active
8 | CC(C)[C@]12O[C@H]1[C@@H]1O[C@]13[C@]1(O[C@H]1C[C@H]1C4=C(CC[C@@]13C)C(=O)OC4)[C@@H]2OC(=O)NC12CC3CC(C)(CC(C)(C3)C1)C2 | – | – | Non-Toxic | Dose-dependent effect | Dose-dependent effect | Activity (Cortical neurone [9]): 100%; Activity (Cortical neurone [14]): Non-Toxic; degraded [10]: 13%; viability at 24 h, 0.1 µM [11]: 73.5%; viability at 24 h, 0.05 µM [12]: 32.8%; viability at 24 h, 0.025 µM [13]: 7.7%; inhibition at 0.01 µM (BV-2 (Mus musculus) [15]): 100%
9 | CC(C)[C@]12O[C@H]1[C@@H]1O[C@]13[C@]1(O[C@H]1C[C@H]1C4=C(CC[C@@]13C)C(=O)OC4)[C@@H]2OC(=O)NC(C)(C)C | – | – | – | – | – | Activity (Cortical neurone [16]): Toxic; Activity (Cortical neurone [17]): inactive
